Reference: article PMC3525873 (British Journal of Pharmacology, 2012)

Key:
Assay type in all cases: cell-based
TRPC5 = biological target: T1, TRPC5 (Homo sapiens, UniProt Q9UL62); assay: Fura-2 Ca2+ entry in HEK293 cells overexpressing YFP-TRPC5
T1 sequence (Q9UL62 1-973): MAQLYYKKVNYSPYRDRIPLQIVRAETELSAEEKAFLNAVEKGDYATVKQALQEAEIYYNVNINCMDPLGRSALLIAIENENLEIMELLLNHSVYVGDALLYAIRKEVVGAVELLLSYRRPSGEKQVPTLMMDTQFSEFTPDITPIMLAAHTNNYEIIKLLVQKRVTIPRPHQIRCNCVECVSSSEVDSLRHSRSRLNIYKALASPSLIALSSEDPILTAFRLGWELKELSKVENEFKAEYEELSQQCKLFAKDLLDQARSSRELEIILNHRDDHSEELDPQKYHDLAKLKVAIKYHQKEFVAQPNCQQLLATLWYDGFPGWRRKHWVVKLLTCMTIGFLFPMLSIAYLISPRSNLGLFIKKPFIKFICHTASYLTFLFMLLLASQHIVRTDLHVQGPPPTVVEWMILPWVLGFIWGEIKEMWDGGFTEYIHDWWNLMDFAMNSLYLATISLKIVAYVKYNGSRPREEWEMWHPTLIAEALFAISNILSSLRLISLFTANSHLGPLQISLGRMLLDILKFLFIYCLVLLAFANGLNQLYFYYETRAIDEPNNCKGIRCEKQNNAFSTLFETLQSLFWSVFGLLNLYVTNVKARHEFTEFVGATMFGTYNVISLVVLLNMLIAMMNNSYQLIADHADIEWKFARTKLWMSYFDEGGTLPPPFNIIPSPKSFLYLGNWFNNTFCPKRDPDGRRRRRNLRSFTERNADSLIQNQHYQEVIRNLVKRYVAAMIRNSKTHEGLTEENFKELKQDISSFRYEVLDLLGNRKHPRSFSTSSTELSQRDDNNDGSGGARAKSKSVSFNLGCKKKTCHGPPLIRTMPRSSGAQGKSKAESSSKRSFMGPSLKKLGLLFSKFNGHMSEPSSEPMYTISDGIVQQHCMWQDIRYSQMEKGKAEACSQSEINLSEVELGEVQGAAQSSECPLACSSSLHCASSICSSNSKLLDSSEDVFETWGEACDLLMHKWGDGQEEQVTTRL

RBL-2H3 cells = assay: Degranulation assay; details: ionomycin 0.4 μM
Procedure, shortened: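 RBL-2H3 cells grown to confluency, washed in RBL-2H3 buffer with 2 mM CaCl2, all incubations at 37°C. Test compound (3 or 10 μM) for 15 min, then ionomycin 0.4 μM final for 30 min. Stopped with 0.4 M glycine (pH 10.7), A405 read. Untreated and 2% triton-lysed cells served as basal/maximal references. n = 3 passages.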

TRPC4beta = biological target: T2, TRPC4beta (Homo sapiens, UniProt Q9UBN4); assay: Fura-2 Ca2+ entry in HEK293 cells overexpressing TRPC4beta-YFP
T2 sequence (Q9UBN4 1-893 isoform Q9UBN4-2): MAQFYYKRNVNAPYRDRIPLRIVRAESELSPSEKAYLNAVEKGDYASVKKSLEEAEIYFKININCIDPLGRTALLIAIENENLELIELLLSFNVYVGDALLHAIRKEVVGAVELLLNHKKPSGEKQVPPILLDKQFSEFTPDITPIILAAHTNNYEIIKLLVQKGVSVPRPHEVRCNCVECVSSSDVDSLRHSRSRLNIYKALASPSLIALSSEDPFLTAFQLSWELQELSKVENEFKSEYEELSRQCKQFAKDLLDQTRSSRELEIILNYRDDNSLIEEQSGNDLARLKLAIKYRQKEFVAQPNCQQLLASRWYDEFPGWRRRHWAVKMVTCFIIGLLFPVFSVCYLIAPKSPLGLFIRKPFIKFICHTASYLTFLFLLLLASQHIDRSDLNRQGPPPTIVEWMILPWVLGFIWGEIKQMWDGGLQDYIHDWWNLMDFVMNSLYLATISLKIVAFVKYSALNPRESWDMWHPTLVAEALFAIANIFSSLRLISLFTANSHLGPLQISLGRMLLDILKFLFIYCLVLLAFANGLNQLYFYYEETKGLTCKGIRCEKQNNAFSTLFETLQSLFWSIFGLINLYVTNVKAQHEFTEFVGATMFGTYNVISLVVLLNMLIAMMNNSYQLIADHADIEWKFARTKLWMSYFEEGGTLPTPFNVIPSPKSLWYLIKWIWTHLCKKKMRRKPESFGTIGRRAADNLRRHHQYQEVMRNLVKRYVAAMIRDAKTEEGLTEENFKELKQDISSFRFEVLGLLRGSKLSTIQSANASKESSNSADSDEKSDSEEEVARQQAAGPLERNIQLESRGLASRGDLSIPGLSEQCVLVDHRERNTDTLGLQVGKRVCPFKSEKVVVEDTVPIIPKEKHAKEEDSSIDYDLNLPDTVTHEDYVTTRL

TRPC3 = biological target: T3, TRPC3 (Homo sapiens, UniProt Q13507); details: TRPC3 ROCE vs RBL-2H3 SOCE
T3 sequence (Q13507 74-921 limits assumed): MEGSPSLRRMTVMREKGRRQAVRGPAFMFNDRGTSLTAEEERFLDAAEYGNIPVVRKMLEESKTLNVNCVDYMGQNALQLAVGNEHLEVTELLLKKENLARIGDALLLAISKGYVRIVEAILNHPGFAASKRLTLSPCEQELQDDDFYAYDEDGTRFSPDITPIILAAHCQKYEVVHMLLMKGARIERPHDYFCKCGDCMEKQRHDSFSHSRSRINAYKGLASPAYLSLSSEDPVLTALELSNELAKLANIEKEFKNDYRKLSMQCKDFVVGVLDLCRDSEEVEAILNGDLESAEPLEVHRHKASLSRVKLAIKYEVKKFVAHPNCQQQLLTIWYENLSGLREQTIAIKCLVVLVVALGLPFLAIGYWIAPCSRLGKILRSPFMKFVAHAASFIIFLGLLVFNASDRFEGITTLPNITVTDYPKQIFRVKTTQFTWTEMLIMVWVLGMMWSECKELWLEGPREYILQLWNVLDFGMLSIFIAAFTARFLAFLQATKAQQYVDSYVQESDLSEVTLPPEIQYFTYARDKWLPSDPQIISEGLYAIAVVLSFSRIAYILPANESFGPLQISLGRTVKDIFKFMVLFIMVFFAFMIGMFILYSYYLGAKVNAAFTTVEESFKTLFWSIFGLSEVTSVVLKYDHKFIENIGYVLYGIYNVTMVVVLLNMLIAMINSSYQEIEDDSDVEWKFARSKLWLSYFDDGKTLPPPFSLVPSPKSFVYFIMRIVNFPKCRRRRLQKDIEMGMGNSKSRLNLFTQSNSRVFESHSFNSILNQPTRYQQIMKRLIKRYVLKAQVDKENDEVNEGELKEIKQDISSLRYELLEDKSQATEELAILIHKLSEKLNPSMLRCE

IC50 (TRPC5)	IC50 (TRPC4beta)	Selectivity for TRPC3-ROCE as compared with the SOCE model, orders of magnitude (TRPC3)	Selectivity for TRPC3-ROCE as compared with the SOCE model (TRPC3; ratio of IC50 values)	SMILES	Effect on ionomycin-initiated degranulation (RBL-2H3 cells; 3 μM)	Effect on ionomycin-initiated degranulation (RBL-2H3 cells; 10 μM)
> 10 µM	> 10 µM			O=C(Nc1ccc(-n2nc(C(F)(F)F)cc2C(F)(F)F)cc1)c1ccncc1F [Pyr6, N-(4-(3,5-bis(trifluoromethyl)-1H-pyrazole-1-yl)phenyl)-3-fluoroisonicotinamide]	substantially reduced degranulation	suppressed responses down to basal levels
> 10 µM	> 10 µM	1.25 OM	18 fold	Cc1ccc(S(=O)(=O)Nc2ccc(-n3nc(C(F)(F)F)cc3C(F)(F)F)cc2)cc1 [Pyr10, N-(4-(3,5-bis(trifluoromethyl)-1H-pyrazole-1-yl)phenyl)-4-methylbenzenesulfonamide]		
